The subject of this test is M2 anti-FLAG antibody. The test is described as follows: Prot-MaP on-chip limit of detection. The class given is binding, mouse. The settings on record: for fluorescence signal relative to WT: quantified fluorescence medians across M2 concentrations, Fig. 2B. The gist of the method:
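Run at 25°C: M2 at 1, 3.2, 10, 32, 100nM (45 min each), each followed by wash and 35nM Alexa555 anti-mouse secondary (37 min). Zero-primary secondary gives baseline. Per-variant cluster medians used; threshold 3σ above negative-set mean; LoD by inter/extrapolation.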

Consider “DYKDDDDKGDYKDHD [2xFLAG, reference compound]”, for which the “fluorescence signal relative to WT” value is given as “much higher signal than WT”.
As for DYKDEDLL [superFLAG], the “fluorescence signal relative to WT” value is “much higher signal than WT”. Besides, the “fold lower LoD than WT” value (LoD of WT FLAG (DYKDDDDK) relative to variant) amounted to 7.9 fold.

Values taken from paper PMC7001660 (Molecular cell, 2019).
